# How the values were obtained:
# [1] = target: Platelet-activating factor receptor (Mus musculus) (UniProt Q62035); assay: Oral dose required to inhibit PAF-induced mortality (PAF-Antagonistic activity)in mice by 50%.; assay type: functional; conditions: Mus sp.
# Outline: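 Male Swiss mice, 22-26 g, in groups of 10. Compound or saline given po (20 mL/kg) 60 min before C18-PAF 100 µg/kg plus propranolol 1 mg/kg by tail vein. ID50 from percent inhibition of mortality versus controls.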
# [2] = target: Platelet-activating factor receptor (Rattus norvegicus) (UniProt P46002); assay: Dose required to inhibit PAF-induced hypotension (PAF-Antagonistic activity) in normotensive rats by 50%.; assay type: functional
# Outline: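 Male Sprague-Dawley rats, 180-220 g, anesthetized with sodium pentobarbital ip. Carotid blood pressure recorded. Compound given iv in saline (1 mL/kg) via femoral vein 3 min before PAF 0.5 µg/kg iv; vehicle controls. ID50 by linear regression of one curve of at least four doses, each the mean % inhibition from two or more experiments.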
# [3] = target: Platelet-activating factor receptor (Rattus norvegicus) (UniProt P46002); assay: In vivo dose administered intravenously to inhibit PAF-induced hypotension (PAF-Antagonistic activity) in normotensive rats by 59%.; assay type: functional, organism-based
# [4] = target: Platelet-activating factor receptor (Rattus norvegicus) (UniProt P46002); assay: In vivo dose administered intravenously to inhibit PAF-induced hypotension (PAF-Antagonistic activity) in normotensive rats by 55%.; assay type: functional, organism-based
# Sequence of Platelet-activating factor receptor (Rattus norvegicus) (P46002 whole entry): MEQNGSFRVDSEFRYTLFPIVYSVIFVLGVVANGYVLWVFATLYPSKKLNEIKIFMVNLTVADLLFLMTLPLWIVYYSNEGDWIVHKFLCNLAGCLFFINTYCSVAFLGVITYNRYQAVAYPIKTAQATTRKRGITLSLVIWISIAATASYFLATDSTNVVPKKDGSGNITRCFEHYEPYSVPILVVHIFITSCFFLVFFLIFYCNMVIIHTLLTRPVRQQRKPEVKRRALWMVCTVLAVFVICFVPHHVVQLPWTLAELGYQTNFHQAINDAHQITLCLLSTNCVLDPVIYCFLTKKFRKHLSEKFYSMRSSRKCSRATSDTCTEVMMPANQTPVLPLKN
# Sequence of Platelet-activating factor receptor (Mus musculus) (Q62035 whole entry): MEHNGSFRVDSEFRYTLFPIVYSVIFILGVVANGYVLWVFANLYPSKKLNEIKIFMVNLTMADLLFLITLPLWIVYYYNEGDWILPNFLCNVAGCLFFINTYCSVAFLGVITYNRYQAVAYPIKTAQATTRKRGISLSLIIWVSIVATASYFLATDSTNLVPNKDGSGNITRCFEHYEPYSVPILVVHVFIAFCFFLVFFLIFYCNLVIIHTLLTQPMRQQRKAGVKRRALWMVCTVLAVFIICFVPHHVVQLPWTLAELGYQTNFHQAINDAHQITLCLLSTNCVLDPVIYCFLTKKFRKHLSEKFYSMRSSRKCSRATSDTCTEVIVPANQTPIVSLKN
SMILES,ID50 [1],ID50 [2],ID50 [3],ID50 [4]
N#CC(c1cccnc1)N1CCN(C(=O)C(Cc2ccccc2)Cc2ccccc2)CC1 (configuration not stated),100 mg/kg,0.68 mg/kg,–,–
N#CC(c1cccnc1)N1CCN(C(=S)C(c2ccccc2)c2ccccc2)CC1 (configuration not stated),> 50 mg/kg,0.45 mg/kg,–,–
COc1cc(C(=O)N2CCN(C(=O)c3cc(OC)c(OC)c(OC)c3)CC2)cc(OC)c1OC,> 100 mg/kg,4.7 mg/kg,–,–
COc1cc(C(=O)N2CCN(C(=S)c3cccnc3)CC2)cc(OC)c1OC,100 mg/kg,> 5 mg/kg,–,–
CN(CC(=O)N1CCN(C(C#N)c2cccnc2)CC1)C(c1ccccc1)c1ccccc1 (configuration not stated),4.6 mg/kg,0.33 mg/kg,–,–
CCCCCCCCCCCCCCCC(=O)N1CCN(C(C#N)c2cccnc2)CC1 (configuration not stated),–,> 5 mg/kg,–,–
N#CC(c1cccnc1)N1CCN(C(=O)CN(Cc2ccccc2)c2ccccc2)CC1 (configuration not stated),> 30 mg/kg,0.42 mg/kg,–,–
Cc1nnc2n1-c1sc(CCC(=O)N3CCOCC3)cc1C(c1ccccc1Cl)=NC2,0.97 mg/kg,0.17 mg/kg,–,–
N#CC(c1cccc(C(F)(F)F)c1)N1CCN(C(=O)CC(c2ccccc2)c2ccccc2)CC1 (configuration not stated),> 30 mg/kg,> 5 mg/kg,–,–
N#CC(c1cccnc1)N1CCN(C(=O)CNC(c2ccccc2)c2ccccc2)CC1 (configuration not stated),5.9 mg/kg,0.023 mg/kg,–,–
N#CC(c1ccncc1)N1CCN(C(=O)CC(O)(c2ccccc2)c2ccccc2)CC1 (configuration not stated),7.7 mg/kg,0.061 mg/kg,–,–
COc1cc(C(=O)N2CCN(C(=O)c3cccnc3)CC2)cc(OC)c1OC,> 100 mg/kg,> 5 mg/kg,–,–
O=C(C(c1ccccc1)c1ccccc1)N1CCN(Cc2cccnc2)CC1,–,2.7 mg/kg,–,–
N#CC(c1cccnc1)N1CCN(C(=O)NC(c2ccccc2)c2ccccc2)CC1 (configuration not stated),30 mg/kg,0.29 mg/kg,–,–
N#CC(c1cccnc1)N1CCN(C(=O)CNC(Cc2ccccc2)c2ccccc2)CC1 (configuration not stated),> 10 mg/kg,0.38 mg/kg,–,–
NC(=O)C(c1cccnc1)N1CCN(C(=O)C(c2ccccc2)c2ccccc2)CC1 (configuration not stated),–,> 5 mg/kg,–,–
N#CC(c1cccnc1)N1CCN(C(=O)CCc2ccccc2)CC1 (configuration not stated),44 mg/kg,1.2 mg/kg,–,–
CN(CC(=O)N1CCN(C(C#N)c2cccnc2)CC1)c1ccccc1 (configuration not stated),–,2.2 mg/kg,–,–
COc1cc(C(=O)N2CCN(Cc3cccnc3)CC2)cc(OC)c1OC,> 100 mg/kg,> 5 mg/kg,–,–
N#CC(c1cccnc1)N1CCN(C(=O)c2ccccc2)CC1 (configuration not stated),–,> 5 mg/kg,–,–
N#CC(c1cccnc1)N1CCN(C(=O)CCNC(c2ccccc2)c2ccccc2)CC1 (configuration not stated),5.4 mg/kg,0.025 mg/kg,–,–

SMILES,ID50 [1],ID50 [2],ID50 [3],ID50 [4]
N#CC(c1cccnc1)N1CCN(C(=O)OCC(c2ccccc2)c2ccccc2)CC1 (configuration not stated),> 30 mg/kg,0.078 mg/kg,–,–
N#Cc1cccc(C(C#N)N2CCN(C(=O)CC(c3ccccc3)c3ccccc3)CC2)c1 (configuration not stated),> 30 mg/kg,> 5 mg/kg,–,–
Cn1ccc(C(C#N)N2CCN(C(=O)CC(c3ccccc3)c3ccccc3)CC2)c1 (configuration not stated),–,4.2 mg/kg,–,–
N#CC(c1cccnc1)N1CCN(C(=O)CN(Cc2ccccc2)Cc2ccccc2)CC1 (configuration not stated),> 10 mg/kg,1.7 mg/kg,–,–
N#CC(c1cccnc1)N1CCN(C(=O)CC(c2ccccc2)c2ccccc2)CC1 (configuration not stated),12 mg/kg,0.013 mg/kg,–,–
CC(C(=O)N1CCN(C(C#N)c2cccnc2)CC1)c1ccccc1 (configuration not stated),> 50 mg/kg,0.26 mg/kg,–,–
CCCCC(=O)N1CCN(C(C#N)c2cccnc2)CC1 (configuration not stated),> 50 mg/kg,4.3 mg/kg,–,–
COc1cc(C(=O)N2CCN(C(C#N)c3cccnc3)CC2)cc(OC)c1OC (configuration not stated),> 100 mg/kg,4.4 mg/kg,–,–
COc1cc(CCC(=O)N2CCN(C(C#N)c3cccnc3)CC2)cc(OC)c1OC (configuration not stated),100 mg/kg,2 mg/kg,–,–
CC(c1ccccc1)N(C)CC(=O)N1CCN(C(C#N)c2cccnc2)CC1 (configuration not stated),> 50 mg/kg,0.77 mg/kg,–,–
N#CC(c1cccnc1)N1CCN(C(=O)CNc2ccccc2)CC1 (configuration not stated),28 mg/kg,0.49 mg/kg,–,–
N#CC(c1cncs1)N1CCN(C(=O)CC(c2ccccc2)c2ccccc2)CC1 (configuration not stated),25 mg/kg,0.75 mg/kg,–,–
CC(C(=O)N1CCN(C(C#N)c2cccnc2)CC1)(c1ccccc1)c1ccccc1 (configuration not stated),> 30 mg/kg,0.14 mg/kg,–,–
CC(NCC(=O)N1CCN(C(C#N)c2cccnc2)CC1)c1ccccc1 (configuration not stated),18 mg/kg,0.39 mg/kg,–,–
Cn1cc(C(C#N)N2CCN(C(=O)CC(c3ccccc3)c3ccccc3)CC2)c2ccccc21 (configuration not stated),–,> 5 mg/kg,–,–
COc1cc(CC(=O)N2CCN(C(C#N)c3cccnc3)CC2)cc(OC)c1OC (configuration not stated),> 50 mg/kg,2.5 mg/kg,–,–
N#CC(c1cccnc1)N1CCN(C(=O)CNc2cccc3ccccc23)CC1 (configuration not stated),–,2.5 mg/kg,–,–
N#CC1(Nc2cccnc2)CCN(C(=O)CNC(c2ccccc2)c2ccccc2)CC1,15 mg/kg,0.096 mg/kg,–,–
N#CC(c1cccnc1)C1CCN(C(=O)C(c2ccccc2)c2ccccc2)CC1 (configuration not stated),14 mg/kg,0.023 mg/kg,–,–
N#CC(c1cccnc1)N1CCN(C(=O)/C=C/c2ccccc2)CC1 (configuration not stated),100 mg/kg,0.24 mg/kg,–,–
N#CC(c1cccnc1)N1CCN(C(=O)C(CCc2ccccc2)c2ccccc2)CC1 (configuration not stated),–,0.73 mg/kg,–,–

SMILES,ID50 [1],ID50 [2],ID50 [3],ID50 [4]
N#CC(c1cccnc1)N1CCN(C(=O)C(c2ccccc2)c2ccccc2)CC1 (configuration not stated),12 mg/kg,0.11 mg/kg,–,–
CC(C#N)(c1cccnc1)N1CCN(C(=O)C(c2ccccc2)c2ccccc2)CC1 (configuration not stated),> 30 mg/kg,> 5 mg/kg,–,–
N#CC(c1cccnc1)C1CCN(C(=O)CNC(c2ccccc2)c2ccccc2)CC1 (configuration not stated),2.6 mg/kg,0.03 mg/kg,–,–
O=C(CC(c1ccccc1)c1ccccc1)N1CCN(Cc2cccnc2)CC1,35 mg/kg,0.48 mg/kg,–,–
N#CC1(Nc2cccnc2)CCN(C(=O)CC(c2ccccc2)c2ccccc2)CC1,12 mg/kg,0.04 mg/kg,–,–
CCCCCCCC(=O)N1CCN(C(C#N)c2cccnc2)CC1 (configuration not stated),100 mg/kg,1.2 mg/kg,–,–
O=C(CC(c1ccccc1)c1ccccc1)N1CCC(Nc2cccnc2)CC1,–,2.4 mg/kg,–,–
N#CC(c1cccnc1)N1CCN(CC(=O)NCCC(c2ccccc2)c2ccccc2)CC1 (configuration not stated),> 30 mg/kg,3 mg/kg,–,–
N#CC(c1cccnc1)N1CCN(CCNC(=O)C(c2ccccc2)c2ccccc2)CC1 (configuration not stated),50 mg/kg,0.29 mg/kg,–,–
N#CC(c1ccncc1)N1CCN(C(=O)CCNC(c2ccccc2)c2ccccc2)CC1 (configuration not stated),3.2 mg/kg,0.037 mg/kg,–,–
N#CC(c1cccnc1)N1CCN(C(=O)CNCCCc2ccccc2)CC1 (configuration not stated),50 mg/kg,1.3 mg/kg,–,–
N#CC(c1cccc(Cl)c1)N1CCN(C(=O)CC(c2ccccc2)c2ccccc2)CC1 (configuration not stated),> 30 mg/kg,> 5 mg/kg,–,–
N#CC(c1cccnc1)N1CCN(C(=O)CC(O)(c2ccccc2)c2ccccc2)CC1 (configuration not stated),4.7 mg/kg,0.061 mg/kg,–,–
N#CC(c1cccnc1)N1CCC(OC(=O)CC(c2ccccc2)c2ccccc2)CC1 (configuration not stated),–,> 5 mg/kg,–,–
CC(C)(C)C(=O)N1CCN(C(C#N)c2cccnc2)CC1 (configuration not stated),–,> 5 mg/kg,–,–
N#CC(c1ccncc1)N1CCN(CCNC(c2ccccc2)c2ccccc2)CC1 (configuration not stated),29 mg/kg,–,5 mg/kg,–
N#CC(c1cccnc1)N1CCN(C(=O)Cc2ccccc2)CC1 (configuration not stated),50 mg/kg,1.5 mg/kg,–,–
N#CC(c1cccnc1)N1CCN(C(=O)C=C(c2ccccc2)c2ccccc2)CC1 (configuration not stated),50 mg/kg,0.049 mg/kg,–,–
N#CC(c1cccnc1)N1CCN(CCC(c2ccccc2)c2ccccc2)CC1 (configuration not stated),15 mg/kg,3.1 mg/kg,–,–
CC(c1cccnc1)N1CCN(C(=O)C(c2ccccc2)c2ccccc2)CC1 (configuration not stated),100 mg/kg,3.6 mg/kg,–,–
N#CC(c1cccnc1)N1CCN(C(=O)c2ccc3ccccc3c2)CC1 (configuration not stated),–,–,–,5 mg/kg

SMILES,ID50 [1],ID50 [2],ID50 [3],ID50 [4]
N#CC(c1cccc([N+](=O)[O-])c1)N1CCN(C(=O)CC(c2ccccc2)c2ccccc2)CC1 (configuration not stated),> 30 mg/kg,> 5 mg/kg,–,–
O=C(c1cccnc1)N1CCN(C(=O)C(c2ccccc2)c2ccccc2)CC1,–,> 5 mg/kg,–,–
CN(CCCc1ccccc1)CC(=O)N1CCN(C(C#N)c2cccnc2)CC1 (configuration not stated),–,> 5 mg/kg,–,–
N#CC(c1cccnc1)N1CCN(C(=O)CNCCC(c2ccccc2)c2ccccc2)CC1 (configuration not stated),14 mg/kg,0.21 mg/kg,–,–
N#CC(c1cccnc1)N1CCN(C(=O)Cc2cccc3ccccc23)CC1 (configuration not stated),> 50 mg/kg,1.3 mg/kg,–,–
O=C(C(c1ccccc1)c1ccccc1)N1CC[N+]([O-])(Cc2cccnc2)CC1,–,> 5 mg/kg,–,–
N#CC(c1ccncc1)N1CCN(C(=O)CC(c2ccccc2)c2ccccc2)CC1 (configuration not stated),7.3 mg/kg,0.041 mg/kg,–,–
N#CC(c1cccnc1)N1CCN(C(=O)CNCc2ccccc2)CC1 (configuration not stated),50 mg/kg,0.8 mg/kg,–,–
N#CC(=C1CCN(C(=O)CC(c2ccccc2)c2ccccc2)CC1)c1cccnc1,30 mg/kg,0.42 mg/kg,–,–
N#CC(c1cccnc1)N1CCN(C(=O)/C(=C/c2ccccc2)c2ccccc2)CC1 (configuration not stated),> 20 mg/kg,0.17 mg/kg,–,–
COc1cc(CCC(=O)N2CCN(C(=O)c3cc(OC)c(OC)c(OC)c3)CC2)cc(OC)c1OC,–,> 5 mg/kg,–,–
N#CC(c1cccnc1)N1CCN(C(=O)CNCC(c2ccccc2)c2ccccc2)CC1 (configuration not stated),> 10 mg/kg,0.36 mg/kg,–,–
N#CC(CN1CCN(C(=O)C(c2ccccc2)c2ccccc2)CC1)c1cccnc1 (configuration not stated),–,> 5 mg/kg,–,–
N#CC(c1cccnc1)N1CCN(C(=O)C(Cc2ccccc2)c2ccccc2)CC1 (configuration not stated),> 50 mg/kg,0.12 mg/kg,–,–
N#CC(c1cccnc1)N1CCN(C(=O)Cc2c[nH]c3ccccc23)CC1 (configuration not stated),> 50 mg/kg,3.3 mg/kg,–,–
N#CC(c1ccncc1)N1CCN(C(=O)CNC(=O)C(c2ccccc2)c2ccccc2)CC1 (configuration not stated),> 20 mg/kg,0.47 mg/kg,–,–
COc1cc(C(=O)N2CCN(C(C#N)c3ccccn3)CC2)cc(OC)c1OC (configuration not stated),–,> 5 mg/kg,–,–
N#CC(c1cccnc1)N1CCN(CCNC(=O)CC(c2ccccc2)c2ccccc2)CC1 (configuration not stated),–,2.2 mg/kg,–,–
